High-throughput results deposited in PubChem by Johns Hopkins Ion Channel Center.
TRPC4 block: inhibitors of mouse TRPC4 channel, primary screen, Fluo4 calcium, HEK293 TRPC4beta/mu-opioid cells. DAMGO-evoked Fluo4 calcium flux; stronger effect = lower value. hit rate 0.39% among 300,000. B-score at 10 µM;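 active = B-score over 3 SD under the library average, no early fluorescence shift, positive overall ratio signal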
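Assay system: HEK293 cells with stable TRPC4beta plus mu-opioid receptor expression; Probe or stimulus: DAMGO in two steps, submaximal then maximal; Dosing: single-point compound dosing; Measured by: Fluo4 calcium-dye fluorescence, kinetic read; Read-out basis: B score from integrated Fluo4 fluorescence ratio.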
TRPC6 inhibitor: mouse TRPC6 channel inhibitors, primary screen, cell-based, HEK293, membrane potential dye. ACh-evoked depolarization; stronger effect = lower value. hit rate 1.1% among 310,000. B-score at 10 µM;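 active = B-score under library mean minus 3 SD, initial fluorescence not abnormally high, positive integrated signal ratio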;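 note: B-score derived from integrated fluorescence ratio over the kinetic read; more negative B-score means stronger inhibition of depolarization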
Target sequence (Q61143 whole entry, looked up): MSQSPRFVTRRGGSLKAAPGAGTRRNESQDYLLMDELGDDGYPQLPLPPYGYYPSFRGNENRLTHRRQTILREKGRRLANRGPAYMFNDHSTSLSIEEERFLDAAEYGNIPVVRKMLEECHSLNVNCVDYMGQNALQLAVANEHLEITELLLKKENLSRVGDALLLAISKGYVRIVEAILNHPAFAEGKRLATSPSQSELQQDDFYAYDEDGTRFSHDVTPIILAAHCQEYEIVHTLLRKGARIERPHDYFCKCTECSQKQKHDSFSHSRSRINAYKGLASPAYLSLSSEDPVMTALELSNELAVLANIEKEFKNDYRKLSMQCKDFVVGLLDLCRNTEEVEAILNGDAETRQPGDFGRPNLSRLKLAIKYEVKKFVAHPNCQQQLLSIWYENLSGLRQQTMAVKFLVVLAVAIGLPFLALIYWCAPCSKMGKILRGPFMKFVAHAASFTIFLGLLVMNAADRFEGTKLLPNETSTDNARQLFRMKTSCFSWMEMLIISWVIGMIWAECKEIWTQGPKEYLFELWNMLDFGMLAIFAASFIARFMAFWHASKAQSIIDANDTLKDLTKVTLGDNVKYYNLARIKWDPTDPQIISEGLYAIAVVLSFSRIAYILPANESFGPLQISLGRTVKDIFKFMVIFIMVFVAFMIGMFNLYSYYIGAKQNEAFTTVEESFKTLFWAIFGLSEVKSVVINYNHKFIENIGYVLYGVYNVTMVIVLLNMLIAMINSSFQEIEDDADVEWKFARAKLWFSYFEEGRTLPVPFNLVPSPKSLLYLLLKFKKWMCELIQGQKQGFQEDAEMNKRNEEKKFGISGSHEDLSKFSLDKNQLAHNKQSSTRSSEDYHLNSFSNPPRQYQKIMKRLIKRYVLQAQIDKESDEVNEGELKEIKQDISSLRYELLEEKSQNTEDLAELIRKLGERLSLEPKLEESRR
TRPC6 activator: mouse TRPC6 channel activators, primary screen, cell-based, HEK293, membrane potential dye; AID 2550, 2010; hit rate 0.13% among 310,000; HEK293-TRPC6 membrane potential dye fluorescence; stronger effect = higher value; B-score at 10 µM;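 active = B-score of the integrated fluorescence ratio above library mean plus 3 SD, and starting fluorescence ratio within library mean plus 5 SD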;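 note: higher score means more depolarization so channel activation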
TRPC4 PAM: positive allosteric modulators of TRPC4, primary screen, cell-based, mouse TRPC4beta, HEK293 mu-opioid, Fluo-4 calcium; DAMGO EC20, Fluo-4 Ca2+ flux; stronger effect = higher value; B-score at 10 µM; hit rate 0.42% among 310,000; AID 2227, 2009;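 active = B-score of calcium response area above 5 SD of library B-scores, with initial fluorescence ratio within 5 SD of library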;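 note: B-score of integrated fluorescence ratio over time as area under calcium response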
TRPC4 act: activators of mouse TRPC4 channel, primary screen, Fluo4 calcium, HEK293 TRPC4beta/mu-opioid cells; Short transient receptor potential channel 4 (Mus musculus), Q9QUQ5; Fluo4 calcium fluorescence; stronger effect = higher value; B-score at 10 µM; hit rate 0.49% among 310,000;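 active = B-score above 5 SD of library B-scores, and initial fluorescence ratio not above library mean plus 5 SD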;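 note: positive B-score marks a calcium rise read as TRPC4 activation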
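System: HEK293 cells stably co-expressing mouse TRPC4beta and mu-opioid receptor; Schedule: Fluo4 dye loading 45 min at room temperature, 110 s recording; Detection: Fluo4 fluorescence, kinetic; Evaluation: B-scored integrated calcium fluorescence ratio; Controls: buffer (low) and maximal DAMGO (high).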
TRPC4 sel inh 2: second selectivity test of TRPC6 inhibitors: effect on mouse TRPC4; shares compounds with TRPC6 inhibitor; HEK293 TRPC4/MOR, membrane potential dye fluorescence; channel activated by saturating DAMGO dose; inhibition, % at 10 µM; hit rate 42% among 920;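 active = compounds whose fluorescence signal differed from control wells by over 3 SD, either direction, in both duplicate plates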
TRPC4 spec: mouse TRPC4 modulation by TRPC6 hits, confirmation, selectivity assay for TRPC6 inhibitor project, cell-based, HEK293 TRPC4/mu-opioid, membrane potential dye | AID 2777, 2010 | shares compounds with TRPC6 inhibitor | membrane potential fluorescence | hit rate 61% among 920 | activity change, negative = inhibition, % at 10 µM;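 active = rise or fall in signal beyond 3 SD of buffer-only wells in both replicate plates, either sign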;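 note: integrated kinetic ratio of fluorescence range over baseline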
HEK293 MPD ctr 2-1: nonspecific membrane potential effects, parental HEK293, confirmation, counter-screen for TRPC6 inhibitor project, cell-based, second counter screen | shares compounds with TRPC6 inhibitor | parental HEK293 membrane potential dye fluorescence; maximal acetylcholine challenge after compound addition | signal change vs control, % at 10 µM | hit rate 31% among 920;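 active = membrane potential signal moving either way by over 3 SD of the maximum-effect control, in both duplicate plates, meaning non-specific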
HEK293 MPD ctr-1: membrane potential modulation in parental HEK293, confirmation, counter-screen for TRPC6 inhibitor project, cell-based | shares compounds with TRPC6 inhibitor | AID 2780, 2010 | parental HEK293 membrane potential dye fluorescence | hit rate 60% among 920 | membrane potential signal change, % at 10 µM;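 active = membrane potential signal shifting up or down by more than 3 SD of buffer-only wells, on both duplicate plates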
HEK293 MPD ctr-2: parental HEK293 membrane potential modulation, confirmation, counter-screen for TRPC6 modulator project, cell-based. shares compounds with TRPC6 inhibitor. membrane potential dye fluorescence. membrane potential signal change, % at 10 µM. hit rate 51% among 2,400. AID 488924, 2010;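 active = membrane potential signal moves up or down beyond 5 SD from buffer-only wells, on both duplicate plates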
HEK293 MPD ctr 2-2: parental HEK293 nonspecific activity of TRPC6 modulators, second screen; hit rate 14% among 2,400; shares compounds with TRPC6 inhibitor; membrane potential dye fluorescence; after compound, maximal acetylcholine stimulation; inhibition, % at 10 µM;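 active = membrane potential signal drops by more than 5 SD from the mean control signal, in both duplicate plates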;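 note: plate controls were acetylcholine ECmax control wells for no effect and buffer only wells for full effect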
TRPC4 ctr mod: TRPC4 modulation by TRPC6 hit compounds, confirmation, selectivity assay for TRPC6 modulator project, cell-based, HEK293 TRPC4/mu-opioid, membrane potential dye, mouse. shares compounds with TRPC6 inhibitor. membrane potential fluorescence. percent change from control (negative = decrease, positive = increase), % at 10 µM. hit rate 69% among 2,400. AID 488927, 2010;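 active = membrane potential signal moved up or down beyond 5 SD of buffer control wells, in both duplicate plates, actives on both sides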;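 note: plate controls were assay buffer wells for no effect and DAMGO maximal-effect wells for full effect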
TRPC4/MOR inh 2: second check of whether TRPC6 modulators also affect mouse TRPC4 | shares compounds with TRPC6 inhibitor | HEK293 TRPC4/mu-opioid, membrane potential dye fluorescence; stimulated with maximal-effect DAMGO | inhibition, % at 10 µM | hit rate 55% among 2,400 | AID 488928;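 active = drop in membrane potential signal beyond 5 SD of the control wells in both duplicate plates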;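 note: TRPC4 counter screen for TRPC6 hits run under conditions tuned for TRPC6 not TRPC4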
TRPC6 inh conf: mouse TRPC6 channel inhibitors, confirmation, HEK293 cells, membrane potential dye, duplicate; inhibition, % at 10 µM; ACh-evoked depolarization; AID 488960, 2010; shares compounds with TRPC6 inhibitor; hit rate 43% among 3,300;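 active = fluorescence ratio falls more than 5 SD below the full-stimulation control mean, in both duplicate runs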;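 note: integrated fluorescence ratio of peak minus minimum over baseline after agonist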
TRPC6 act conf: mouse TRPC6 channel activators, confirmation, HEK293 cells, membrane potential dye, duplicate. hit rate 11% among 2,800. HEK293-TRPC6 membrane potential dye fluorescence, FDSS. shares compounds with TRPC6 inhibitor. AID 488961, 2010. activation, % at 10 µM;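 active = ratio signal rise beyond 5 SD above unstimulated control wells' mean, seen in both duplicate runs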;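 note: plate controls were buffer EC0 wells for no effect and acetylcholine ECmax response for full effect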
The depositor's hits bear a star; i = inactive; nt = no result given. Only some compounds are listed: those with a hit (about 2.3% of all), similar ones and a draw of the others.

SMILES	TRPC4 block	TRPC6 inhibitor	TRPC6 activator	TRPC4 PAM	TRPC4 act	HEK293 MPD ctr-2	HEK293 MPD ctr 2-2	TRPC4 ctr mod	TRPC4/MOR inh 2	TRPC6 inh conf	TRPC6 act conf	others
COc1ccc2c(c1)c(C(=O)CN1CCc3ccccc3C1)c(C)n2C	i	-6.5*	i	i	i	-88%*	i	-16%*	59%*	44%*	i
O=C1NCCCN1Cc1ccc(Cl)cc1	i	i	i	i	i	nt	nt	nt	nt	nt	nt
CCc1ccccc1NS(=O)(=O)c1ccc2[nH]cc(C(=O)NCc3ccco3)c(=O)c2c1	i	-5*	i	i	i	i	i	i	i	i	i
COc1cc(Cl)c(C)cc1NC(=O)c1ccccc1NC(=O)CN1CCOCC1	i	i	i	i	i	nt	nt	nt	nt	nt	nt
COC(=O)C1CN(C(=O)COc2ccc(Cl)cc2Cl)c2ccccc2O1 (stereo not drawn)	i	i	i	i	i	nt	nt	nt	nt	nt	nt
CCCc1nnc(NC(=O)CCC(=O)N2CCN(Cc3cc(F)ccc3OC)CC2)s1	i	i	i	i	i	nt	nt	nt	nt	nt	nt
CCOC(=O)N1CCC(N2Cc3cccc(C(=O)NCc4ccc5c(c4)OCO5)c3C2=O)CC1	i	i	i	i	i	nt	nt	nt	nt	nt	nt
CN(C)CCCN(C(=O)c1ccc(S(=O)(=O)N2CCc3ccccc3C2)cc1)c1nc2c(F)cccc2s1	i	i	i	i	i	nt	nt	nt	nt	nt	nt
O=C(Nc1ccnn1C1CCN(CCCc2ccccc2)CC1)c1cccc(F)c1	i	i	i	i	i	nt	nt	nt	nt	nt	nt
O=C(CCc1cccc(Cl)c1)N1CCCC(Nc2ccccc2)C1 (stereo not drawn)	i	-8.6*	i	i	i	nt	nt	nt	nt	55%*	i	TRPC4 sel inh 2=i;TRPC4 spec=i;HEK293 MPD ctr 2-1=i;HEK293 MPD ctr-1=i
COc1ccccc1N1N=C(c2ccc([N+](=O)[O-])cc2)CC1c1ccccc1 (stereo not drawn)	i	i	13*	i	i	i	i	23%*	i	i	44%*
CCCCOC(=O)c1ccc(NC(=O)c2ocnc2C)cc1	i	-6.7*	i	i	i	nt	nt	nt	nt	i	i	TRPC4 sel inh 2=i;TRPC4 spec=i;HEK293 MPD ctr 2-1=i;HEK293 MPD ctr-1=i
Cc1nccn1CCc1n[nH]c(=S)n1Cc1ccccc1	i	-6.5*	i	i	i	i	i	i	i	69%*	i
CCc1ccc(NC(=O)C2CCCN(S(=O)(=O)c3cnc[nH]3)C2)cc1 (stereo not drawn)	i	-6.1*	i	i	i	i	i	i	i	i	i
Cc1ccc(NS(=O)(=O)c2cccc(C(=O)NCCc3c[nH]c4ccccc34)c2)c(C)c1	i	i	i	i	i	nt	nt	nt	nt	nt	nt
Cc1ccc(-c2csc(N=C(N)N)n2)c(C)c1	i	-5.5*	i	i	i	94%*	i	12%*	52%*	i	nt
C[n+]1cccc(/C=N/Nc2nc(Cl)c(C#N)c(Cl)c2Cl)c1	i	-6.2*	i	i	i	i	80%*	-14%*	i	i	i
CC[n+]1c(C)sc2c3ccsc3ccc21	i	-6.3*	i	i	i	-184%*	i	-32%*	i	i	i
CC(=O)NCCc1nc2ccccc2n1Cc1cc(C)ccc1C	i	-5.1*	i	i	i	i	i	17%*	i	i	i
C=CCN(c1ccccc1)S(=O)(=O)c1cccc(C(=O)NC2CCN(Cc3ccccc3)CC2)c1	i	-6.6*	i	i	i	i	i	i	57%*	i	i
Cc1nnc2sc(SCC(=O)Nc3cccc(Cl)c3)nn2c1=O	i	i	i	i	i	nt	nt	nt	nt	nt	nt
COc1ccc(C(=O)Nc2ccccc2N2CCCC2)cc1	i	i	i	i	i	nt	nt	nt	nt	nt	nt
O=C1CNC(=O)/C(=C\c2ccccc2)N1	i	i	i	i	i	nt	nt	nt	nt	nt	nt
Cc1cnc(NC(=O)C2CC=CCC2)s1 (stereo not drawn)	i	i	i	i	i	nt	nt	nt	nt	nt	nt
